Data from ChEMBL document CHEMBL1143412, “RSV604, a novel inhibitor of respiratory syncytial virus replication” (Antimicrob Agents Chemother, 2007).
pEC50: −log10 of the molar value. Activity calls are given as the source filed them. The calls are words filed in the database; no cut-off is given here.

Columns and labels:
[1] = tested on: Respiratory syncytial virus; test: Drug resistance, ratio of EC50 for plaque picked RSV604-resistant RSV RSS from passage 2 to EC50 for DMSO-passaged wild type RSV RSS; format: functional
[2] = tested on: Respiratory syncytial virus; test: Antiviral activity against RSV RSS infected human Hep2 cells after 5 days by plaque reduction assay; format: functional, organism-based; conditions: HEp-2, 120 h
Method in brief: (§1)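 HEp-2 monolayers in six-well plates infected with 0.2 ml of 500 PFU/ml virus. After 2 h, overlaid with DMEM, 2% FBS, 0.6% agarose plus compound dilution series. Incubated 5 days, formaldehyde-fixed, plaques stained with methylene blue or immunostained and counted. Activity expressed as percent of plaques in untreated infected wells.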

[3] = tested on: Respiratory syncytial virus; test: Antiviral activity against DMSO-passaged wild type RSV RSS infected human Hep2 cells by plaque reduction assay; format: functional, organism-based; conditions: HEp-2; method in brief: as §1
[4] = tested on: Respiratory syncytial virus; test: Antiviral activity against plaque picked RSV604-resistant RSV RSS from passage 2 in human Hep2 cells by plaque reduction assay; format: functional, organism-based; conditions: HEp-2; method in brief: as §1
[5] = tested on: Respiratory syncytial virus; test: Antiviral activity against RSV RSS infected human Hep2 cells assessed as reduction of viral antigen synthesis after 3 days by ELISA; format: functional, organism-based; conditions: HEp-2, 72 h
Method in brief: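 HEp-2 cells seeded at 5 × 10³ per well in DMEM/10% FBS for 24 h, infected with RSV RSS at MOI about 0.02, serial compound dilutions for 3 days. Cells fixed and permeabilised in methanol-acetone, blocked in milk-Tween. Probed with mouse anti-RSV monoclonal then HRP anti-mouse. Developed with o-phenylenediamine/H2O2, absorbance […].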

[6] = tested on: Respiratory syncytial virus; test: Antiviral activity against RSV B infected human Hep2 cells after 5 days by plaque reduction assay; format: functional, organism-based; conditions: HEp-2, 120 h; method in brief: as §1
[7] = tested on: Respiratory syncytial virus; test: Antiviral activity against RSV A2 infected human Hep2 cells after 5 days by plaque reduction assay; format: functional, organism-based; conditions: A2, HEp-2, 120 h; method in brief: as §1
[8] = tested on: Respiratory syncytial virus; test: Antiviral activity against RSV Long infected human Hep2 cells after 5 days by plaque reduction assay; format: functional, organism-based; conditions: HEp-2, 120 h; method in brief: as §1
[9] = tested on: Respiratory syncytial virus; test: Antiviral activity against RSV RSS infected human Hep2 cells assessed as inhibition of virus-induced cell death after 6 days by XTT assay; format: functional, organism-based; conditions: HEp-2, 144 h
Method in brief: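 HEp-2 cells seeded at 4 × 10³ per well in DMEM with 10% FBS, infected next day with RSV RSS dosed to give about 80% cytopathic effect by day 6. Serial compound dilutions (top 10 μM, 0.5% DMSO) present throughout. Viability read by XTT reduction after 6 days. EC50 taken as 50% reduction in virus-induced cell death.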

[10] = tested on: Respiratory syncytial virus; test: Antiviral activity against RSV infected human Hep2 cells assessed as reduction of plaque formation pretreated 2 hrs before viral infection; format: functional, organism-based; conditions: HEp-2
Method in brief: (§2)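 Plaque reduction in HEp-2 cells with compound added either 2 h before infection or 6 h after. Duplicate wells per dilution. Percent plaque reduction calculated against compound-free infected wells. Four independent experiments.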

[11] = tested on: Respiratory syncytial virus; test: Antiviral activity against RSV infected human Hep2 cells assessed as reduction of plaque formation treated 6 hrs after viral infection; format: functional, organism-based; conditions: HEp-2; method in brief: as §2
[12] = tested on: Respiratory syncytial virus; test: Antiviral activity against RSV infected human Hep2 cells assessed as plaque reduction […] by plaque reduction assay; format: functional, HEp-2; design: scale not given: the % may be the effect or the level left
[13] = Therapeutic index, CC50 for human Hep2 cells to EC50 for RSV RSS; format: cell-based, HEp-2; conditions: read-out: Ratio CC50/EC50
Method in brief: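 Ratio of CC50 from uninfected HEp-2 XTT control plates to EC50 from RSV RSS-infected XTT plates, both read after 6 days.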

[14] = Cytotoxicity against RSV RSS infected human Hep2 cells after 6 days by XTT assay; format: cell-based, HEp-2

NC(=O)c1ncn([C@@H]2O[C@H](CO)[C@@H](O)[C@H]2O)n1 [RIBAVIRIN]
fold change (FC) [1]: 0.85
pEC50 [2]: 4.88
pEC50 [3]: 4.68
pEC50 [4]: 4.75
pEC50 [5]: 4.60
pEC50 [6]: 4.54
pEC50 [7]: 4.72
pEC50 [8]: 4.77
pEC50 [9]: 4.94

O=c1n(Cc2nc3ccccc3n2CCCCO)c2cnccc2n1C1CC1
Activity [10]: Active
Activity [11]: inactive
Activity [12]: 50%

COc1cc(S(C)(=O)=O)ccc1C(=O)N[C@H]1N=C(c2ccccc2)c2ccccc2NC1=O
fold change (FC) [1]: 42.3
selectivity ratio [13]: > 100
pEC50 [2]: 6.30
CC50 at 144 h [14]: > 50 µM
pEC50 [3]: 6.40
pEC50 [4]: 4.77
pEC50 [5]: 5.89
pEC50 [6]: 6.37
pEC50 [8]: 6.41
pEC50 [9]: 6.30
